Test results reported in ChEMBL document CHEMBL2040831, “Discovery of ((S)-5-(methoxymethyl)-7-(1-methyl-1H-indol-2-yl)-2-(trifluoromethyl)-4,7-dihydropyrazolo[1,5-a]pyrimidin-6-yl)((S)-2-(3-methylisoxazol-5-yl)pyrrolidin-1-yl)methanone as a potent and selective I(Kur) inhibitor” (J Med Chem, 2012).
The source made the active and inactive calls. No cut-off for these calls is given here.

Legend:
[1] = target: T1, Potassium voltage-gated channel subfamily A member 5 (Homo sapiens, UniProt P22460); assay: Inhibition of human KV1.5 ion channel expressed in mouse L929 cells by whole cell patch clamp assay; assay type: cell-based
T1 sequence (P22460 whole entry): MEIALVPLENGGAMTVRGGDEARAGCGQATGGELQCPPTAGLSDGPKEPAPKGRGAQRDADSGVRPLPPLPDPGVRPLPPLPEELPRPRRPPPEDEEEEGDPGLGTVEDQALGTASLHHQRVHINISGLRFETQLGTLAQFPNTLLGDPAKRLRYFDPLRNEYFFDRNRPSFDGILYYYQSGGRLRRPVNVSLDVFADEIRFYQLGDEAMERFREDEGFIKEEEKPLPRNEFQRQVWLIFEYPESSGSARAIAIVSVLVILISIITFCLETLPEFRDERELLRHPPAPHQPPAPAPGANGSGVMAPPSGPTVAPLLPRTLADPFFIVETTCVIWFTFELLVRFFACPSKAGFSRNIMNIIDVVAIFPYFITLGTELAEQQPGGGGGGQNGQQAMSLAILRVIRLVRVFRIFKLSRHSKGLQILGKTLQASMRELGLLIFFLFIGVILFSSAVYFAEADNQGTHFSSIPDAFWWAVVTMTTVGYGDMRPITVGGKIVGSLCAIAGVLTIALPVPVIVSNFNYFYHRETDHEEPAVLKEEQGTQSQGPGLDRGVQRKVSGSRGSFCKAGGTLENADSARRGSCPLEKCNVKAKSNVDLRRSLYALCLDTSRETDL

[2] = target: hERG (KCNH2) (Homo sapiens, UniProt Q12809); assay: Inhibition of human ERG expressed in HEK293 cells at 10 uM by patch clamp assay; assay type: cell-based; details: HEK293 cells expressing human ERG
Sequence of hERG (KCNH2) (Q12809 whole entry): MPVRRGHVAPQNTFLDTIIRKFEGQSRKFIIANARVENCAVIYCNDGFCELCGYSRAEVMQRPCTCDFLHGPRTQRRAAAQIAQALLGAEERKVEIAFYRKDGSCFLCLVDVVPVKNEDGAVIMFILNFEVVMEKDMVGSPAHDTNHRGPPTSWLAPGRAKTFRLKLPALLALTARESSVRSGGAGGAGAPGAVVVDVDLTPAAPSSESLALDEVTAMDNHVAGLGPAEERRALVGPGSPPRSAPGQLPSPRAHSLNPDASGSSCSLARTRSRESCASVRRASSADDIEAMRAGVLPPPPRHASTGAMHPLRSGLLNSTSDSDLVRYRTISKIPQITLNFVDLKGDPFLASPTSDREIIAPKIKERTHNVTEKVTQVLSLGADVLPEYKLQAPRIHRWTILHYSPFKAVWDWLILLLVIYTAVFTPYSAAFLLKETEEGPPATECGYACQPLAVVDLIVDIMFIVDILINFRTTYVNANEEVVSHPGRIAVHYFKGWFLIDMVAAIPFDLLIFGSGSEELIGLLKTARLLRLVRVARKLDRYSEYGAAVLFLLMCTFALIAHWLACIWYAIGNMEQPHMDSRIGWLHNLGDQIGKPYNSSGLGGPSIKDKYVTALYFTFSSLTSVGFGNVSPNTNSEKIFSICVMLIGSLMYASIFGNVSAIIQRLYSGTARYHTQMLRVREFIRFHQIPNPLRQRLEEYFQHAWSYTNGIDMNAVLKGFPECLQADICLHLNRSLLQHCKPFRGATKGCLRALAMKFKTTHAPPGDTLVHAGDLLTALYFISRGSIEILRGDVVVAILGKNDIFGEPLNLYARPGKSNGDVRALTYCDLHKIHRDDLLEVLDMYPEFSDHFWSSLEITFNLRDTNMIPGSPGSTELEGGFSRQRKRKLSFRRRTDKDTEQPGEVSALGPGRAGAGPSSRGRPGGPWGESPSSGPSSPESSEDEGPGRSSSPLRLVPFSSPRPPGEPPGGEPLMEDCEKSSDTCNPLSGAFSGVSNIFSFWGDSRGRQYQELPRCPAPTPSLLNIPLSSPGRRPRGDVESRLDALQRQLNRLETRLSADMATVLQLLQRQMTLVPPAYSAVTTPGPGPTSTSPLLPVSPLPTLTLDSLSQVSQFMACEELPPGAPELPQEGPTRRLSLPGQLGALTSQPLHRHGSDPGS

[3] = Drug degradation assessed as GSH adduct formation by fluorescence detection assay; assay type: physicochemical
In short: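 Test article at 100 μM incubated 30 min at 37 °C with 2 mg/mL human liver microsomes in 0.1 M potassium phosphate buffer containing 2 mM NADPH and 2 mM dansyl glutathione. Quenched with 2 volumes of 5 mM dithiothreitol in methanol, vortexed and centrifuged. Supernatant analysed by HPLC with fluorescence detection (Ex 340 nm, Em 525 nm) to quantify GSH adducts.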

[4] = target: T1, Potassium voltage-gated channel subfamily A member 5; assay: Inhibition of human KV1.5 ion channel expressed in mouse L929 cells at 0.3 uM by whole cell patch clamp assay; assay type: cell-based
[5] = system: Liver microsomes; assay: Metabolic stability in rat liver microsomes; assay type: ADME, Microsome
[6] = system: Liver microsomes; assay: Metabolic stability in human liver microsomes; assay type: ADME, Microsome
[7] = system: Oryctolagus cuniculus; assay: Proarrythmic activity in methoxamine-sensitized rabbit assessed as increase in ventricular effective refractory period at 0.3 to 10 mg/kg, iv relative to control; assay type: organism-based, Cardiac ventricle; design: dose 0.3-10 mg/kg, route intravenous; details: in vivo
[8] = target: T2, A-type voltage-gated potassium channel KCND3 (Homo sapiens, UniProt Q9UK17); assay: Inhibition of KV4.3 ion channel
T2 sequence (Q9UK17 whole entry): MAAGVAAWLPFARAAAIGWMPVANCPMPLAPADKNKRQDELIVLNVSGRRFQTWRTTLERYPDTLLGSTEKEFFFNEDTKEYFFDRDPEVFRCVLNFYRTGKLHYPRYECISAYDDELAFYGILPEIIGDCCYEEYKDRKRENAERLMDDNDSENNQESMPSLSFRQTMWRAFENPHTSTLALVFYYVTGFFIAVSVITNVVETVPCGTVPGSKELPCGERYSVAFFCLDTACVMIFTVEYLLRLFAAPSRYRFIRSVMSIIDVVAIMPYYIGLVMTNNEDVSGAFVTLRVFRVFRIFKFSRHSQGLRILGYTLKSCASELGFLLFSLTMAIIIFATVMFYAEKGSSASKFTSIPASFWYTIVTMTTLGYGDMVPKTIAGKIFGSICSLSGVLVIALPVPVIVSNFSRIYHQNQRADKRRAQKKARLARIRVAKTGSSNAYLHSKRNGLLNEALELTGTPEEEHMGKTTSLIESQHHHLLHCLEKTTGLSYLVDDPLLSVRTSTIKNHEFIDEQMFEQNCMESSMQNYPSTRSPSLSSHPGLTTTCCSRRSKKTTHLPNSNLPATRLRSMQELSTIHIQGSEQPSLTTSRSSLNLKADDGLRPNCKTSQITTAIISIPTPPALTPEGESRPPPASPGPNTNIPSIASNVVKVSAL

[9] = system: Plasma; assay: Plasma concentration in methoxamine-sensitised rabbit AERP model at 10 mg/kg, iv; assay type: ADME, organism-based, Oryctolagus cuniculus; design: dose 10 mg/kg, route intravenous; details: in vivo
[10] = Volume of distribution at steady state in rat at 12 umol/kg, iv and 25.5 umol/kg, po; assay type: ADME, organism-based; details: in vivo, read-out: Vdss
[11] = Inhibition of ICAL ion channel at 10 uM
[12] = Volume of distribution at steady state in rabbit at 5.6 umol/kg, iv; assay type: ADME, organism-based, Oryctolagus cuniculus; details: in vivo, read-out: Vdss
[13] = system: Plasma; assay: Plasma concentration in methoxamine-sensitised rabbit AERP model at 1 mg/kg, iv; assay type: ADME, organism-based, Oryctolagus cuniculus; design: dose 1 mg/kg, route intravenous; details: in vivo
[14] = Inhibition of ICAL ion channel
[15] = Half life in dog at 5.6 umol/kg, iv and 5.2 umol/kg, po; assay type: ADME, organism-based, Canis lupus familiaris; details: in vivo
[16] = target: Voltage-gated inwardly rectifying potassium channel KCNH2 (Homo sapiens, UniProt Q12809); assay: Inhibition of human ERG expressed in HEK293 cells by patch clamp assay; assay type: cell-based
Sequence of Voltage-gated inwardly rectifying potassium channel KCNH2 (Q12809 whole entry): as the sequence (Q12809 whole entry) above

[17] = Oral bioavailability in rat at 25.5 umol/kg; assay type: ADME, organism-based; details: in vivo
[18] = Inhibition of INa ion channel at 10 uM
[19] = Half life in rat at 12 umol/kg, iv and 25.5 umol/kg, po; assay type: ADME, organism-based; details: in vivo
[20] = Volume of distribution at steady state in dog at 5.6 umol/kg, iv and 5.2 umol/kg, po; assay type: ADME, organism-based, Canis lupus familiaris; details: in vivo, read-out: Vdss
[21] = Oral bioavailability in dog at 5.2 umol/kg; assay type: ADME, organism-based, Canis lupus familiaris; details: in vivo
[22] = system: Plasma; assay: Plasma concentration in methoxamine-sensitised rabbit AERP model at 3 mg/kg, iv; assay type: ADME, organism-based, Oryctolagus cuniculus; design: dose 3 mg/kg, route intravenous; details: in vivo
[23] = Inhibition of INa ion channel
[24] = Clearance in rabbit at 5.6 umol/kg, iv; assay type: ADME, organism-based, Oryctolagus cuniculus; details: in vivo
[25] = Clearance in dog at 5.6 umol/kg, iv and 5.2 umol/kg, po; assay type: ADME, organism-based, Canis lupus familiaris; details: in vivo
[26] = system: Plasma; assay: Plasma concentration in methoxamine-sensitised rabbit AERP model at 0.3 mg/kg, iv; assay type: ADME, organism-based, Oryctolagus cuniculus; design: dose 0.3 mg/kg, route intravenous; details: in vivo
[27] = Half life in rabbit at 5.6 umol/kg, iv; assay type: ADME, organism-based, Oryctolagus cuniculus; details: in vivo
[28] = Clearance in rat at 12 umol/kg, iv and 25.5 umol/kg, po; assay type: ADME, organism-based; details: in vivo
[29] = Oral bioavailability in rat at 26 umol/kg; assay type: ADME, organism-based; details: in vivo
[30] = system: Oryctolagus cuniculus; assay: Antiatrial fibrillation activity in methoxamine-sensitised rabbit assessed as increase in atrial effective refractory period at 1 mg/kg, iv relative to control; assay type: functional, Cardiac atrium
[31] = Clearance in rat at 12 umol/kg, iv and 26 umol/kg, po; assay type: ADME, organism-based; details: in vivo
[32] = Volume of distribution at steady state in rat at 12 umol/kg, iv and 26 umol/kg, po; assay type: ADME, organism-based; details: in vivo, read-out: Vdss
[33] = system: Oryctolagus cuniculus; assay: Antiatrial fibrillation activity in methoxamine-sensitised rabbit assessed as increase in atrial effective refractory period at 0.3 to 10 mg/kg, iv relative to control; assay type: functional, organism-based; details: Cardiac atrium
[34] = Half life in rat at 12 umol/kg, iv and 26 umol/kg, po; assay type: ADME, organism-based; details: in vivo

CC1=C(C(=O)N2CCC[C@H]2c2cc(C)no2)[C@@H](c2cc3ccccc3n2C)n2nc(C(F)(F)F)cc2N1
IC50 [1]: 72 nM | inhibition at 10 µM [2]: 19%

COCC1=C(C(=O)N2CCC[C@H]2c2cc(C)no2)[C@@H](c2ccc(Cl)c(Cl)c2)n2nccc2N1
IC50 [1]: 70 nM | inhibition at 10 µM [2]: 14%

CC1=C(C(=O)N2CCC[C@H]2c2ccc(F)cc2)[C@@H](c2ccc(Cl)c(Cl)c2)n2ncc(C)c2N1
GSH adduct formation [3]: < 1% | inhibition [4]: 45%

CC1=C(C(=O)N2CCC[C@H]2c2ccc(F)cc2)[C@@H](c2ccc(Cl)c(Cl)c2)n2nc(C)cc2N1
Stability [5]: Unstable | Stability [6]: Unstable | GSH adduct formation [3]: 5% | IC50 [1]: 100 nM | inhibition at 10 µM [2]: 10%

CC1=C(C(=O)N2CCN(c3ccc(F)cc3)CC2)[C@@H](c2ccc(Cl)c(Cl)c2)n2nccc2N1
inhibition at 10 µM [2]: 42%

CC1=C(C(=O)N2CCC[C@H]2c2ccc(F)cc2)[C@@H](c2ccc(Cl)c(Cl)c2)n2nccc2N1 [BMS-394136]
GSH adduct formation [3]: 33% | inhibition at 10 µM [2]: 30%

CC1=C(C(=O)N2CCN(c3ccccc3)CC2)C(c2ccc(Cl)c(Cl)c2)n2nc(C)cc2N1 (racemic)
IC50 [1]: 149 nM | inhibition at 10 µM [2]: 29%

CC1=C(C(=O)N2CCC[C@H]2c2cc(C)no2)[C@@H](c2ccc(Cl)c(Cl)c2)n2nc(C)cc2N1
Stability [5]: Unstable | Stability [6]: Unstable | GSH adduct formation [3]: < 1% | IC50 [1]: 165 nM | inhibition at 10 µM [2]: 13%

CC1=C(C(=O)N2CCN(c3ccc(F)cc3)CC2)C(c2ccc(Cl)c(Cl)c2)n2nc(C)cc2N1 (racemic)
Stability [5]: Unstable | Stability [6]: Unstable | GSH adduct formation [3]: < 1% | IC50 [1]: 124 nM | inhibition at 10 µM [2]: 60%

CC1=C(C(=O)N2CCC[C@H]2c2cc(C)no2)[C@@H](c2nc3ccccc3s2)n2nc(C(F)(F)F)cc2N1
IC50 [1]: 281 nM

COCC1=C(C(=O)N2CCC[C@H]2c2cc(C)no2)[C@@H](c2cc3ccccc3n2C)n2nc(C(F)(F)F)cc2N1
Activity [7]: Non-toxic | IC50 [8]: 5800 nM | concentration [9]: 13400 nM | Vd [10]: 1.9 L/kg | inhibition [11]: 37% | Vd [12]: 5 L/kg | concentration [13]: 700 nM | IC50 [14]: > 10000 nM | half-life [15]: 1.8 h | IC50 [16]: > 10000 nM | bioavailability [17]: 61% | inhibition [18]: 10% | half-life [19]: 2.5 h | Vd [20]: 3.7 L/kg | IC50 [1]: 150 nM | bioavailability [21]: 31% | concentration [22]: 2100 nM | IC50 [23]: > 10000 nM | inhibition at 10 µM [2]: 14% | clearance [24]: 47 mL/min/kg | clearance [25]: 29 mL/min/kg | concentration [26]: 300 nM | half-life [27]: 2 h | clearance [28]: 12 mL/min/kg

CC1=C(C(=O)N2CCC[C@H]2c2cc(C)no2)[C@@H](c2ccc(Cl)c(Cl)c2)n2nccc2N1
GSH adduct formation [3]: 21% | IC50 [1]: 83 nM | inhibition at 10 µM [2]: 41%

CC1=C(C(=O)N2CCC[C@H]2c2cc(C)no2)[C@@H](c2ccc(Cl)c(Cl)c2)n2nc(C(F)(F)F)cc2N1
Activity [7]: Non-toxic | Stability [5]: Stable | concentration [9]: 17300 nM | Stability [6]: Stable | GSH adduct formation [3]: < 1% | concentration [13]: 1700 nM | half-life [15]: 1.8 h | Vd [20]: 1.7 L/kg | bioavailability [29]: 68% | Activity [30]: 20% | IC50 [1]: 101 nM | bioavailability [21]: 53% | concentration [22]: 6700 nM | inhibition at 10 µM [2]: 47% | clearance [31]: 27 mL/min/kg | Vd [32]: 3 L/kg | clearance [25]: 11 mL/min/kg | Activity [33]: Active | concentration [26]: 700 nM | half-life [34]: 1 h

CC1=C(C(=O)N2CCC[C@H]2c2ccc(F)cc2)[C@@H](c2ccc(Cl)c(Cl)c2)n2nc(C(F)(F)F)cc2N1
inhibition [4]: 37%

CC1=C(C(=O)N2CCN(c3ccc(F)cc3)CC2)C(c2ccc(Cl)c(Cl)c2)n2nc(Cl)cc2N1 (racemic)
IC50 [1]: 209 nM

CC1=C(C(=O)N2CCN(c3ccc(F)cc3)CC2)C(c2ccc(Cl)c(Cl)c2)n2nc(C(F)(F)F)cc2N1 (racemic)
IC50 [1]: 419 nM

CC1=C(C(=O)N2CCC[C@H]2c2cc(C)no2)[C@@H](c2nc3ccccc3n2C)n2nc(C(F)(F)F)cc2N1
inhibition [4]: 36%

CC1=C(C(=O)N2CCC[C@H]2c2cc(C)no2)[C@@H](c2ccc(Cl)c(Cl)c2)n2nc(C3CC3)cc2N1
IC50 [1]: 227 nM

CC1=C(C(=O)N2CCN(c3ccc(F)cc3)CC2)C(c2ccc(Cl)c(Cl)c2)n2ncc(Cl)c2N1 (racemic)
GSH adduct formation [3]: 4% | inhibition [4]: 24%
